XBP1 UPR activ: activators of adaptive arm of unfolded protein response (XBP1). activation, % at 20 µM. CHO-XBP1 luciferase reporter, IRE1-XBP1 UPR activation, luminescence; percent of tunicamycin response, DMSO as zero. 330,000 tested, 0.33% active;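 active = versus positive control, 20 µM dose yields 30% or more activation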;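 note: 100% = tunicamycin at 10 µg/mL and 0% = DMSO only wells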
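Material: CHO-XBP1 cells stably carrying IRE1-XBP1-driven luciferase reporter / Amount: 1000 cells per well / Compound: 20 µM, 1% DMSO / Times: 6 h treatment, 37 °C / Detection: luciferase luminescence / Measure: % activation of reporter signal versus tunicamycin and DMSO controls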
Lmaj promast: reduces viability of Leishmania major promastigotes; resazurin fluorescence viability; inhibition, % at 10 µM; 200,000 tested, 9% active; AID 1063; in the data active = inhibition above about 50%;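 note: promastigotes grown with compound for 44 hours at 28 °C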
Dynein cargo inh: dynein cargo transport inhibition. 3617.4 mouse cells, GR-EGFP nuclear translocation imaging; test concentration mostly 20 µM; stimulated with dexamethasone, 1 µM; active compounds read low. 220,000 tested, 0.47% active. AID 1381. z-score, hits read low;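 active = plate z-score of nuclear minus cytoplasmic receptor signal below a set negative limit, without overly bright fluorescence or cell loss, cut at about -3.5 in these data, passing the limit was not always enough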;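 note: z-score of nuclear minus cytoplasmic ring GR-EGFP intensity difference per well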
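Schedule: 48 h induction, then 1 h compound, then 30 min agonist, 37 °C. Buffer or medium: tetracycline-free induction medium containing charcoal-stripped FBS. Reagent: 1.0 µM final dexamethasone stimulus. Evaluation: nuclear versus cytoplasmic GR-EGFP signal, averaged per well. Signal: high-content fluorescence imaging after fixation.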
UPR CHOP act: apoptotic UPR (CHOP) activation; activation, % at 10 µM; CHO-CHOP luciferase reporter, luminescence; percent of tunicamycin response over DMSO baseline; 330,000 tested, 0.34% active;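 active = at 10 µM dose, activation of 40% or more, normalized to positive control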;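 note: 100% = tunicamycin at 10 µg/mL and 0% = DMSO alone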
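Assay system: CHO cells with stable CHOP pathway luciferase reporter; Buffer or medium: F12 plus 10% serum; Times: 16-18 h cell attachment, then 6 h compound exposure, 37 °C; Signal: luciferase luminescence; Read-out basis: percent activation relative to tunicamycin control; Control set: tunicamycin high control, DMSO low control.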
CHOP inhibitor: inhibitors of CHOP induction in ER stress response; inhibition, % at 10 µM; CHO-K1 CHOP-promoter luciferase, tunicamycin-induced, 15-18 h; 220,000 tested, 3.8% active;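 active = compounds that reduced the stress-induced luciferase reporter signal by more than about 70% of percent inhibition, limit read from the data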;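 note: 0% = tunicamycin plus vehicle and 100% = wells without tunicamycin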
T cruzi inh: T. cruzi replication inhibition. T. cruzi beta-gal in NIH3T3, luminescence, 90 h. inhibition, % (concentration not given with the values). 300,000 tested, 1.4% active;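 active = mean inhibition across valid replicates above about 55%, limit read from the data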;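 note: signal also drops with host cell toxicity which is not excluded here; 0% = plate median of DMSO wells and 100% = zero luminescence signal; higher percent means less beta-gal luminescence so fewer parasites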
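compound dosing = single 50 nL compound addition per well in DMSO | material = NIH/3T3 host cells with β-galactosidase reporter T. cruzi | input = 5,000 host fibroblasts per well | timing = ≥90 h infection period, 3 h prior cell attachment | read-out basis = percent inhibition of parasite-derived β-gal signal | detection = GalScreen β-gal luminescence, detergent lysis, 60 min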
* marks the source's active call; other numbers are inactive results; nt = no result given. The full list was thinned out, with hits kept by preference.

SMILES	XBP1 UPR activ	Lmaj promast	Dynein cargo inh	UPR CHOP act	CHOP inhibitor	T cruzi inh
Cc1ccc(C2=NN(CC(=O)O)C(=O)CC2)cc1	-8.1	nt	nt	0.9	nt	-9.1
CC(C)(C)C(=O)O/N=C(\N)Cc1ccc(-c2csnn2)cc1	1.5	nt	0.396	-1.0	17.8	-16.2
C1CCCCCC(NCCN2CCNCC2)CCCCC1	5.9	nt	0.48	1.2	-25.6	-10.6
Cc1ccc(OCC(=O)Nc2ccc(-c3nc4ncccc4o3)cc2)c(C)c1	-2.0	39.2	0.795	-1.0	84.3*	-5.2
Cc1ccc(-n2c(NN)nc3ccccc3c2=O)c(C)c1	-1.7	21.1	0.969	-1.5	4.3	-13.8
Cc1ccc2nc(-c3cccnc3)c(Nc3ccccc3C)n2c1	0.9	23.7	-0.452	-0.6	10.2	15.3
Cc1ccc(/C=C/C(=O)NC(=S)Nc2ccccc2C(=O)NC2CCCCC2)cc1	3.0	83.2*	-0.142	-1.3	23.2	26.3
CCCCn1c(N)c(N(CC(C)C)C(=O)CCCn2c(=O)oc3ccccc32)c(=O)[nH]c1=O	-2.4	nt	nt	0.3	nt	1.2
CCC(=O)NC1=C(Cl)C(=O)C(NC(=O)CC)=C(Cl)C1=O	-12.9	nt	-5.13	8.4	86.7*	nt
CC(=Nc1ccc(Br)cc1)c1sc2ccccc2c1O	5.1	nt	0.754	5.0	-16.7	60.3*
CCS(=O)(=O)N1CCN(C2CCC(c3ccccc3)CC2)CC1 (stereo unspecified)	-1.0	98.7*	0.363	0.0	35.5	-2.4
COc1ccc(C(C)NC(=O)c2ccncc2)cc1 (stereo unspecified)	-7.2	nt	nt	1.7	nt	-14.8
COc1cc(-c2nnc(NC(=O)c3ccc(S(=O)(=O)N4CCOCC4)cc3)o2)cc(OC)c1OC	3.0	-0.6	-0.827	0.4	25.9	-23.4
CN(CCCNC(=O)CCCOc1cc(=O)n(C)c2ccccc12)Cc1ccccc1	-0.9	2.7	-0.652	0.4	-9.2	71.3*
CC1CCN(CCNC(=S)Nc2ccc(Cl)cc2)CC1	-1.7	66.0*	-0.659	0.3	-1.6	4.3
Cc1sc2nc(SCC(=O)NCc3ccco3)n(C)c(=O)c2c1C	-1.2	1.1	-1.4	-1.3	37.1	0.5
COc1cccc(CC2(CO)CCCN(Cc3ccc(OC)c(C)c3OC)C2)c1 (stereo unspecified)	-4.9	nt	nt	-0.8	nt	47.0
C#CCOCCOCCOCCNc1nc(N2CCN(C(=O)[C@H](CC(N)=O)n3cc(C(N)[C@H](C)CC)nn3)CC2)nc(N2CCN(C(=O)[C@H](CC(N)=O)n3cc(C(N)[C@@H](C)CC)nn3)CC2)n1 (stereo partly specified)	-0.9	nt	nt	1.4	nt	nt
Cc1cnn(C(=S)NCc2ccc(Cl)cc2)c1	1.9	-3.4	-1.3	-1.5	73.6*	-13.7
COc1ccc(CC(=O)Nc2nn(C)c3nc4c(C)cccc4cc23)cc1	3.3	nt	-0.223	1.5	80.6*	-1.8
Cc1conc1NC(c1cccs1)c1ccc2cccnc2c1O (stereo unspecified)	1.4	98.9*	2.41	4.4	nt	29.1
Cc1ccc(NC(=O)N(CCCN2CCOCC2)Cc2cc3cc4c(cc3[nH]c2=O)OCO4)cc1	-2.6	1.6	0.313	0.7	-3.8	10.8
CC1(C)CC(=O)C2=C(C1)Nc1ccccc1NC2c1ccccn1 (stereo unspecified)	1.7	-0.9	-2.27	2.6	15.4	-11.3
Cc1ccc(-c2cn(S(=O)(=O)c3ccc(C)cc3)nc2N)cc1	-3.0	10.2	-0.788	-1.4	79.4*	-12.2
CC(C)=CCCC(C)CN1CCC(N2CCC(C(=O)NC(C)C)CC2)CC1 (stereo unspecified)	0.1	83.5*	0.0582	1.2	-6.0	3.0
CC1CN(CCCSc2ccc(Cl)cc2)CC(C)O1 (stereo unspecified)	-1.4	85.2*	-0.289	0.2	2.4	4.0
CCCOc1ccc(C(=O)C(CN2CCOCC2)c2ccccc2)cc1 (stereo unspecified)	11.5	100.4*	-2.42	32.8	-8.0	-8.8
N/C(CSc1ccc(Cl)cc1)=N\NC(=O)c1ccncc1	1.3	3.8	0.384	-1.7	-0.4	-34.9

Screens: PubChem, several laboratories
